High-throughput results: PubChem, several laboratories
Only some compounds are listed: those with a hit (about 3.9% of all), similar ones and a draw of the others.
TMEM16A act: TMEM16A chloride channel activators or potentiators, primary screen, cell-based, HTS. 340,000 compounds, 0.3% hits. Anoctamin-1 (Mus musculus), Q8BHY3. AID 623877, 2012. HEK293 TMEM16A/YFP-H148Q/I152L, iodide quench fluorescence; active compounds read low. B-score at 10 µM;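 active means fluorescence-ratio B-score plate-corrected deviation score at least 3 library SD below zero, with starting fluorescence score within 5 deviations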;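 further: channel opened by trigger with iodide after compound preincubation; score built on the fluorescence ratio of max minus min over baseline; more negative score means more quench and so TMEM16A activation or potentiation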
Target sequence (Q8BHY3 whole entry, looked up): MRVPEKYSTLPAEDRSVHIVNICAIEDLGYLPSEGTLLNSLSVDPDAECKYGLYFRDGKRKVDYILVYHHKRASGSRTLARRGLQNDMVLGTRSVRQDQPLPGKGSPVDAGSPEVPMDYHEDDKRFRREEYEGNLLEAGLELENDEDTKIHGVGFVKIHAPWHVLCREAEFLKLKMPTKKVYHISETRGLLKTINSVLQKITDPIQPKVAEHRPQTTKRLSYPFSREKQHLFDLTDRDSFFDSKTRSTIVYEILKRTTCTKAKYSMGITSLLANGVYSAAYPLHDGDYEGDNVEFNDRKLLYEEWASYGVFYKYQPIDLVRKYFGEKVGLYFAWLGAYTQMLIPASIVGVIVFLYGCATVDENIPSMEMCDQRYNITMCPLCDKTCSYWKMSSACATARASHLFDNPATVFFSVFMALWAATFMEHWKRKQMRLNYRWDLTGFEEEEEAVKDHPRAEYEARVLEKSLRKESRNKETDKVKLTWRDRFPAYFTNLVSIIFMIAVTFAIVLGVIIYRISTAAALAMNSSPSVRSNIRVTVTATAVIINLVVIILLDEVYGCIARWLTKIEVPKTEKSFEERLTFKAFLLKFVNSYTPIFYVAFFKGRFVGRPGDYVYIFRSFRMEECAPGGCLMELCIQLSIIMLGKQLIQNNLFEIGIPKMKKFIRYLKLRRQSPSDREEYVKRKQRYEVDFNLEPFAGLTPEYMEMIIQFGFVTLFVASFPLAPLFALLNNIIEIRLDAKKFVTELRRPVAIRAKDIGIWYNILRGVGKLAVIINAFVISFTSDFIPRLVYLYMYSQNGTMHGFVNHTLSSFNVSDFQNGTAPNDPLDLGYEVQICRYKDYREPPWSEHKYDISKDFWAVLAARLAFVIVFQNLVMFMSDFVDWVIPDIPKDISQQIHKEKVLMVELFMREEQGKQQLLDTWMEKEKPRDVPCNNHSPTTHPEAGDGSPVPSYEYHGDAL
CRFR2-BP ag: agonists of CRF-BP/CRF-R2 complex, primary screen, cell-based, HEK293, calcium dye fluorescence, uHTS. activation, % at 13.2 µM. 350,000 compounds, 0.46% hits. CRF-binding protein / CRF receptor 2 complex (human). AID 588473, 2011. calcium dye fluorescence (FLIPR); percent of saturating CRF peptide response;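 active means activation of at least 50%, plus an integration ratio under a set limit after plate pattern correction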
TAAR1 agonist: human TAAR1 agonists, primary screen, Fluo-8 calcium fluorescence, CHO RD-HGA16 cells; Trace amine-associated receptor 1 (Homo sapiens), Q96RJ0; vehicle wells 0%, saturating PEA agonist 100%; activation, % at 3 µM; 360,000 compounds, 0.99% hits;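 active means activation above the mean activation of all test compounds in the run plus 3 SD, cut at about 38% in these data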
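System: CHO-derived RD-HGA16 cells with stable Gα16 and human TAAR1 / Times: 17-24 h plating, Fluo-8 75 min 37 °C, 30 min RT / Technique: calcium-sensitive Fluo-8 signal, excitation 470-495, emission 515-575 nm / Measure: % activation relative to PEA EC100 response / Benchmarks: DMSO and PEA EC100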
CRFBP-R2 block: antagonists of CRF-BP/CRF-R2 complex, primary screen, cell-based, HEK293, calcium dye fluorescence, uHTS. inhibition, % at 11.8 µM. 350,000 compounds, 0.59% hits. CRF-induced calcium fluorescence;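 active means inhibition of the ligand-induced calcium signal above about 50% at the single tested concentration, limit read from the data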
TAAR1 antagonist: human TAAR1 antagonists, primary screen, Fluo-8 calcium fluorescence, CHO RD-HGA16 cells. Trace amine-associated receptor 1 (Homo sapiens), Q96RJ0. antagonist. inhibition, % at 3 µM. 360,000 compounds, 1.5% hits;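 active means inhibition above a per-plate cutoff, the mean inhibition of test compounds on that plate plus 3 SD, cut at about 49% in these data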
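Material: RD-HGA16 CHO cells with stable hTAAR1 and Gα16; Dosing: single nominal final test compound concentration of 3 µM; Schedule: seeding 17-24 h prior, 75-min 37 °C, 30-min RT dye loading; Detection: kinetic Fluo-8 calcium fluorescence measurement; Measure: % inhibition from peak post-agonist over basal fluorescence ratio; Benchmarks: vehicle and agonist controls.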
ANO1 block: TMEM16A chloride channel inhibitors, primary screen, cell-based, HTS; 310,000 compounds, 1.2% hits; AID 588511, 2011; normalized B-score (activity score, 25-100; higher = stronger inhibition) at 10 µM; HEK293 TMEM16A/YFP iodide influx fluorescence, ionomycin; Anoctamin-1 (Mus musculus), Q8BHY3;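 active means ratio plate-corrected score three or more library SD toward inhibition, starting fluorescence score within five deviations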;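 further: score derived from kinetic fluorescence span divided by baseline fluorescence per well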
Of the large screens only hits and unclear results are named; the others gave an inactive call.

CC[C@@H](C)[C@H](CNC)NC[C@@H](Cc1cccc2ccccc12)NCCc1cccc(C(F)(F)F)c1	ANO1 block 100
COc1ccc(C2=CC(=O)C[C@H](c3ccc(F)cc3)C2)cc1F	TMEM16A act -6.6 (no result: ANO1 block)
CCCCc1c(-c2ccccc2OC)ncn1CCc1ccccc1OC	TAAR1 agonist 48.5 (no result: TMEM16A act, CRFR2-BP ag, CRFBP-R2 block, ANO1 block)
Cc1ccc2nc(C)c3c(c2c1)OC(C(C)(Cl)Br)C3 (configuration not stated)	none
O=C(O)c1ccc(/C=C2\SC(=S)N(NC(=O)c3ccccc3[N+](=O)[O-])C2=O)cc1	none
COC(=O)c1cc(Nc2cc(C)c3ccc(O)cc3n2)cc(C(=O)OC)c1	none
Cn1c(=O)oc2cc(S(=O)(=O)NCCC(=O)NCc3ccc(F)cc3)ccc21	CRFBP-R2 block 99.3
COc1ccccc1-c1oc2ccccc2c1C#CC1(N)CCCCC1	TAAR1 agonist 38 (no result: ANO1 block)
CCOC(=O)c1c(N2C(=O)Nc3ccccc3N2O)n[nH]c1-c1cccc(Cl)c1	CRFBP-R2 block 68
COc1cc([N+](=O)[O-])ccc1NC(=O)CCCOc1ccc(C)cc1	none
CCc1ccccc1NC(=O)CCS(=O)(=O)c1ccc(OC)cc1	none
O=c1[nH]c2ccccc2cc1CN(Cc1cccnc1)S(=O)(=O)c1ccc(Cl)cc1	none
Cc1ccccc1N(CC(=O)N1CCN(Cc2ccccc2)CC1)S(C)(=O)=O	CRFBP-R2 block 70 (no result: TMEM16A act, ANO1 block)
O=C(O)c1cc(NN=C2c3ccccc3-c3ccccc32)ccc1Cl	CRFBP-R2 block 50
CCCCNC(=S)N(C)/N=C/c1ccc(OCC(=O)Nc2c(C)cc(C)cc2C)c(OC)c1	none
O=C(CN(C1CC1)S(=O)(=O)c1ccc(S(=O)(=O)NC2CCCCC2)cc1)Nc1ccccc1	TAAR1 agonist 38.1 (no result: ANO1 block)
CSc1ccc(CN(C)C(=O)c2cccc(S(=O)(=O)N3CCN(Cc4ccccc4)CC3)c2)cc1	ANO1 block 100
CCOc1ccc(C(=O)Nc2cc(-c3nc4ccccc4[nH]3)ccc2C)cc1[N+](=O)[O-]	none
Nc1ccc2c(c1)C1(CCC2)NC(=O)NC1=O (configuration not stated)	none (no result: TMEM16A act, ANO1 block)
N#Cc1ccccc1Sc1ccccc1N	CRFBP-R2 block 57 (no result: TAAR1 agonist, TAAR1 antagonist)
COc1ccc(C(=O)NC2CCCc3c2cnn3-c2cc(F)cc(F)c2)c(OC)c1OC (configuration not stated)	none
CN1C(=O)/C(=C/c2ccccc2F)Sc2ccc(C(=O)N3CCCC3)cc21	ANO1 block 25
CCN(C(=O)COC(=O)COc1ccccc1Cl)c1c(N)n(Cc2ccccc2)c(=O)[nH]c1=O	none (no result: ANO1 block)
COc1ccc(-c2cnc3c(NC(C)=O)cc(-c4ccccc4OC)cn23)cc1OC	TAAR1 antagonist 52 (no result: TMEM16A act, CRFR2-BP ag, CRFBP-R2 block, ANO1 block)
CCN1/C(=C/c2ccc3cccc(C)c3[n+]2CC)Sc2ccccc21	CRFR2-BP ag 205
COc1ccc(CC(=O)Nc2ccc(S(=O)(=O)N(C)C3CCN(C)CC3)cc2)cc1	none (no result: ANO1 block)
COc1ccc(N(Cc2cc3cc(OC)ccc3[nH]c2=O)S(=O)(=O)c2ccc(NC(C)=O)cc2)cc1	TAAR1 antagonist 58
Cc1ccc(CCNC(=O)c2nc(CS(=O)(=O)c3ccc(Cl)cc3)no2)cc1	TAAR1 antagonist 57
CCc1ccc(C(=O)OCC(=O)N(CCOC)c2c(N)n(Cc3ccccc3)c(=O)[nH]c2=O)cc1	none
CCC(C(=O)NCCCN1CCCC1=O)n1c2ccccc2c2nc(=O)cc(C)n21 (configuration not stated)	none
Cc1ccccc1C1CC(=O)c2ccccc2C1C (configuration not stated)	none (no result: ANO1 block)
